Laboratory results reported in ChEMBL document CHEMBL4732024, “Second-generation tricyclic pyrimido-pyrrolo-oxazine mTOR inhibitor with predicted blood-brain barrier permeability” (RSC Med Chem, 2021).

What was measured:
MDR1 (P-gp, ABCB1) [1] = molecular target: T1, MDR1 (P-gp, ABCB1) (Homo sapiens, UniProt P08183); assay: Substrate activity at human MDR1 expressed in MDCK cells assessed as apparent permeability at 1 uM by UPLS-MS/MS analysis; format: ADME, cell-based
How it was run: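 TransWell assay in CRISPR-Cas9 MDCK cells expressing human MDR1 with endogenous canine MDR1 knocked out (MDCK-hMDR1^cMDR1-ko), grown on filters; apparent permeability measured apical to basolateral.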

MDR1 (P-gp, ABCB1) [2] = molecular target: T1, MDR1 (P-gp, ABCB1); assay: Substrate activity at human MDR1 expressed in MDCK cells assessed as efflux ratio of apparent permeability across basolateral to apical side over apical to basolateral side at 1 uM by UPLS-MS/MS analysis; format: ADME, cell-based
[3] = Inhibition of mTORC2 in human A2058 cells assessed as reduction in PKB phosphorylation at S473 residue incubated for 1 hr by Western blot analysis; format: cell-based; details: A2058, 1 h
How it was run: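 A2058 melanoma cells were used. mTORC1 activity was read as phospho-S6 ribosomal protein (Ser235/236), and mTORC2 activity as phospho-PKB/Akt (Ser473). IC50 came from a 7-point 1:2 serial dilution, with each concentration measured in triplicate. Data are reported as mean ± SD.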

mTORC1 = mTORC1 (Homo sapiens, UniProt P42345); assay: Inhibition of mTORC1 in human A2058 cells assessed as reduction in S6 ribosomal protein phosphorylation at Ser235/236 residues incubated for 1 hr by Western blot analysis; format: cell-based
How it was run: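 A2058 melanoma cells; phospho-S6 (Ser235/236) used as the mTORC1 readout. IC50 from a 7-point 1:2 serial dilution, each concentration in triplicate. Reported as mean ± SD.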

[4] = molecular target: Phosphatidylinositol 4,5-bisphosphate 3-kinase catalytic subunit alpha isoform (Homo sapiens, UniProt P42336); assay: Inhibition of alexa fluor 647-labeled kinase tracer 314 binding to recombinant N-terminal His6-tagged p110alpha (unknown origin) by TR-FRET assay
How it was run: (§1)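 LanthaScreen TR-FRET displacement of tracer from the ATP-binding site of recombinant kinase. 10-point 1:4 serial dilution with each concentration in duplicate. IC50 converted to Ki using a factor of 2.05 for mTOR and 9.84 for p110α. Reported as mean ± SD.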

[5] = molecular target: Serine/threonine-protein kinase mTOR (Homo sapiens, UniProt P42345); assay: Inhibition of alexa fluor 647-labeled kinase tracer 314 binding to recombinant N-terminal GST-fused mTOR (1360 to 2549 residues) (unknown origin) by TR-FRET assay; how it was run: as §1
CYP1A1 = molecular target: T2, CYP1A1 (Homo sapiens, UniProt P04798); assay: (§2) Stability of compound assessed as recombinant human CYP1A1 expressed in baculovirus infected insect cells mediated compound metabolism by measuring parent compound remaining at 1 uM preincubated with NADP+ regenerating system for 10 mins followed by enzyme addition and measured after 60 mins by LC-MS analysis; format: ADME; details: time 70 min, read-out: Stabilty
T2 sequence (P04798 whole entry): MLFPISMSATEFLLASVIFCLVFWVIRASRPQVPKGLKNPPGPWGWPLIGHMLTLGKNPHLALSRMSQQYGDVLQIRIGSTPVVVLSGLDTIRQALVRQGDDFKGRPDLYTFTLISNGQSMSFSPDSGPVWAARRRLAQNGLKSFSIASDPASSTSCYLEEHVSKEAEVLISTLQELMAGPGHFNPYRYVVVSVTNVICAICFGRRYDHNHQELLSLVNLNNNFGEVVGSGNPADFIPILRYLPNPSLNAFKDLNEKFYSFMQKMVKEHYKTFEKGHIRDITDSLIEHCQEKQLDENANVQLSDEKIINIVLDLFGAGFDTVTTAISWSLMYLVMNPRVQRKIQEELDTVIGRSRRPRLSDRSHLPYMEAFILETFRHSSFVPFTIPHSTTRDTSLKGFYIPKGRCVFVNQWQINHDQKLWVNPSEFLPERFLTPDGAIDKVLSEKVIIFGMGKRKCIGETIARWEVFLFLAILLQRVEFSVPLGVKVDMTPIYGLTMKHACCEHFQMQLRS
How it was run: (§3)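 Individual human recombinant CYP isoenzymes; percentage of parent compound remaining after 60 min incubation.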

CYP1A2 = molecular target: T3, CYP1A2 (Homo sapiens, UniProt P05177); assay: as §2, with “CYP1A2” for “CYP1A1”; format: ADME; details: time 70 min, read-out: Stabilty; how it was run: as §3
T3 sequence (P05177 whole entry): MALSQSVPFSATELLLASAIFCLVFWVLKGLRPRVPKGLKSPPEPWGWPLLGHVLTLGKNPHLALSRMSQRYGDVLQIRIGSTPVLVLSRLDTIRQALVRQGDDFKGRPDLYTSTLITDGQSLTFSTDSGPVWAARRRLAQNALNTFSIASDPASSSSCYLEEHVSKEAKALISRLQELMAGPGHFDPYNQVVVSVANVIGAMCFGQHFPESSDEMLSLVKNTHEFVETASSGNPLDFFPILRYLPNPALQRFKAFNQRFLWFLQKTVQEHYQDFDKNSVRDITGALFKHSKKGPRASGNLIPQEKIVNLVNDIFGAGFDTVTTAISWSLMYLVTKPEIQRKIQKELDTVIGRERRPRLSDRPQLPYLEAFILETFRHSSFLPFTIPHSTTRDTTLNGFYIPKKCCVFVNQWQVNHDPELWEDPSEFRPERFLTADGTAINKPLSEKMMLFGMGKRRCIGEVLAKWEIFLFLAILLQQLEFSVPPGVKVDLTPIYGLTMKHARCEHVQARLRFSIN

T1 sequence (P08183 whole entry): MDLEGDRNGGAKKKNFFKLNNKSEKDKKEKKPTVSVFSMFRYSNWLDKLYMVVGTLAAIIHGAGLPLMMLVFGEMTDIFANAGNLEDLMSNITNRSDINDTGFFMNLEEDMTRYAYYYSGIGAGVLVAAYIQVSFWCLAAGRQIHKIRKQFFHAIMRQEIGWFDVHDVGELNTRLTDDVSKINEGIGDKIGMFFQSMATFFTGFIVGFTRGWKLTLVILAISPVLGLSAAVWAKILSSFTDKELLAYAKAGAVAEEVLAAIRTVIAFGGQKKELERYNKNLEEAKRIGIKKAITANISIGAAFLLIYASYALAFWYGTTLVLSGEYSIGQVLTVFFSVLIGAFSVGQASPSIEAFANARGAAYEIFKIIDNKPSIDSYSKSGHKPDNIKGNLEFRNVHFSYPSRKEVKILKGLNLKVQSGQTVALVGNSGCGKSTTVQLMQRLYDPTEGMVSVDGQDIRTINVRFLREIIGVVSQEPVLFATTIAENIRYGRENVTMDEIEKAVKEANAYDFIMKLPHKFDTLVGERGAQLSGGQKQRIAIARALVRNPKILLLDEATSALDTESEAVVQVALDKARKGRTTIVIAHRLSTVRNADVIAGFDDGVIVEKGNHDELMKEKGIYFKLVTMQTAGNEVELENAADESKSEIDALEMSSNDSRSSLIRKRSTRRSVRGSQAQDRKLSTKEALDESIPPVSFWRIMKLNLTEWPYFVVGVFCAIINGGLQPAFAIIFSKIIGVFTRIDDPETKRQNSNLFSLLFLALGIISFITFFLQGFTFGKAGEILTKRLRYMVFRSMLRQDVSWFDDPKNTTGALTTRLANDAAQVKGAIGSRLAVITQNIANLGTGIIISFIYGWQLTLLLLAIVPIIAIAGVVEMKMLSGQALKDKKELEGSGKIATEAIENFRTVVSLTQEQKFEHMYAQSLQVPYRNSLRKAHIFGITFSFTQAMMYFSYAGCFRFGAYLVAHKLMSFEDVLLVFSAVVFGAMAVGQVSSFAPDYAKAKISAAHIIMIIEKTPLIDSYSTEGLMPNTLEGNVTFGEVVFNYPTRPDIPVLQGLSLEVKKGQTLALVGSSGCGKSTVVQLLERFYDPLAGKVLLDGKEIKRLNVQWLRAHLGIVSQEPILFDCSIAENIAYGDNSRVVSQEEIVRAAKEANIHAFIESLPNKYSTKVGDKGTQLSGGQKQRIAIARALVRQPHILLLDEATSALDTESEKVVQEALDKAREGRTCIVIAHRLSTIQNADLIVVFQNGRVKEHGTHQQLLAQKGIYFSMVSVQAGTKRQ
Sequence of Phosphatidylinositol 4,5-bisphosphate 3-kinase catalytic subunit alpha isoform (P42336 whole entry, canonical isoform): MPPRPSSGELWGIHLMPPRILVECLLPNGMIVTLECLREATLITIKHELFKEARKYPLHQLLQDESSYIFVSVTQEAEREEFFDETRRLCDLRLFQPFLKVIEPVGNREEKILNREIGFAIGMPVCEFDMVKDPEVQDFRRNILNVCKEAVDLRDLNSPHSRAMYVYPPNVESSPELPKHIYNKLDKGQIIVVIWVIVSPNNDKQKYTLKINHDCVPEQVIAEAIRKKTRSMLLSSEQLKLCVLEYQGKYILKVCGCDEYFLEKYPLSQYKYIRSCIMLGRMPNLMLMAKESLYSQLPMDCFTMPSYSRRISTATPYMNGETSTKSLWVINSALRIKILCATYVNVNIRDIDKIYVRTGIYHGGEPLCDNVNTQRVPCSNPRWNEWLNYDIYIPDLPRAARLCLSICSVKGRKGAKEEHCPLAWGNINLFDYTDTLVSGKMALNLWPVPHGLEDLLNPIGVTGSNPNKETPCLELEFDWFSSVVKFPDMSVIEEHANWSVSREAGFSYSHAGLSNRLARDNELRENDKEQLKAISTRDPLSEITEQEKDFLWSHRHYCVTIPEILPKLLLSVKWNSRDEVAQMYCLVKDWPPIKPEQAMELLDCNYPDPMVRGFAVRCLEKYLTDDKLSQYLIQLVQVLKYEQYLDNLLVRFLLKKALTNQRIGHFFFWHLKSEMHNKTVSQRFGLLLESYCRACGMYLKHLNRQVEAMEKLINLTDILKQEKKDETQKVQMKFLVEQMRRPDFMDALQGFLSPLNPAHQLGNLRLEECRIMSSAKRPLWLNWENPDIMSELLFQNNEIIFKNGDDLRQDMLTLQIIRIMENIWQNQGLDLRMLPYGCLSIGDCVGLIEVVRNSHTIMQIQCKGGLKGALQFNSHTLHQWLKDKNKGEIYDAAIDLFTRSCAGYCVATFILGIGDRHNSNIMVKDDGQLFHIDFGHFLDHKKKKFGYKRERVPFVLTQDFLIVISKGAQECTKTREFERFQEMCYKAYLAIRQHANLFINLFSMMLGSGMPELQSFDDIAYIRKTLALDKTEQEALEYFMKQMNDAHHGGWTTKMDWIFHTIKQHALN

Row | Structure (SMILES) | Papp A→B at 1 µM (MDR1 (P-gp, ABCB1) [1]) [×10⁻⁶ cm/s] | efflux ratio at 1 µM (MDR1 (P-gp, ABCB1) [2]) | IC50 [3] [nM] | IC50 (mTORC1) [nM] | Ki [4] [nM] | Ki [5] [nM] | remaining at 1 h, 1 µM (CYP1A1) [%] | remaining at 1 h, 1 µM (CYP1A2) [%]
1 | C[C@@H]1COCCN1c1nc(-c2cnc(N)cn2)nc2c1C[C@@H]1COCCN21 | < 60 | > 20 | – | – | – | – | – | –
2 | C[C@@H]1COCCN1c1nc(-c2cnc(N)cc2C(F)F)nc2c1C[C@@H]1COCCN21 | – | – | 253 | 67 | 232 | 12 | – | –
3 | C[C@@H]1COCCN1c1nc(-c2ccc(N)nn2)nc2c1C[C@@H]1COCCN21 | – | – | 162 | 84 | 847 | 11 | – | –
4 | C[C@@H]1COCCN1c1nc(-c2cnc(N)nc2C(F)F)nc2c1C[C@@H]1COCCN21 | – | – | – | 119 | 17 | 34 | – | –
5 | C[C@@H]1COCCN1c1nc(-c2nc(N)ns2)nc2c1C[C@@H]1COCCN21 | – | – | 512 | 261 | 806 | 58 | – | –
6 | C[C@@H]1COCCN1c1nc(-c2cnc(N)cc2C(F)(F)F)nc2c1C[C@@H]1COCCN21 | – | – | 1090 | 776 | 272 | 118 | – | –
7 | C[C@@H]1COCCN1c1nc(-c2cnc(N)c(C(F)(F)F)c2)nc2c1C[C@@H]1COCCN21 | – | – | 549 | 348 | > 20000 | 33 | – | –
8 | C[C@@H]1COCCN1c1nc(-c2cnc(N)nc2C(F)(F)F)nc2c1C[C@@H]1COCCN21 | – | – | 446 | 694 | 55 | 249 | – | –
9 | C[C@@H]1COCCN1c1nc(-c2cnc(N)s2)nc2c1C[C@@H]1COCCN21 | < 60 | > 20 | 157 | 102 | 2490 | 15 | 48 | 87
10 | C[C@@H]1COCCN1c1nc(-c2nnc(N)s2)nc2c1C[C@@H]1COCCN21 | < 60 | > 20 | 135 | 80 | 1550 | 8.2 | – | –
